Experimental data from ChEMBL document CHEMBL1138601, “Diversity-oriented synthesis of a cytisine-inspired pyridone library leading to the discovery of novel inhibitors of Bcl-2” (Bioorg Med Chem Lett, 2009).

Experiments:
[1] = molecular target: Bcl-2-like protein 1 (Homo sapiens, UniProt Q07817); test: Displacement of fluorescently-tagged BH3 peptide from Bcl-XL by chemiluminescent nitrogen detection method
In short: (§1)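 Solution-phase competition binding in HTS format. Inhibitors compete with a fluorescently tagged BH3 peptide for Bcl-2 or Bcl-xL. Library compounds were first screened at one fixed concentration. Hits exceeding three standard deviations above assay error were then run in a multi-point dilution series, and Ki values were derived from that series.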

[2] = molecular target: Apoptosis regulator Bcl-2 (Homo sapiens, UniProt P10415); test: Displacement of fluorescently-tagged BH3 peptide from Bcl-2 by chemiluminescent nitrogen detection method; in short: as §1
Sequence of Apoptosis regulator Bcl-2 (P10415 whole entry): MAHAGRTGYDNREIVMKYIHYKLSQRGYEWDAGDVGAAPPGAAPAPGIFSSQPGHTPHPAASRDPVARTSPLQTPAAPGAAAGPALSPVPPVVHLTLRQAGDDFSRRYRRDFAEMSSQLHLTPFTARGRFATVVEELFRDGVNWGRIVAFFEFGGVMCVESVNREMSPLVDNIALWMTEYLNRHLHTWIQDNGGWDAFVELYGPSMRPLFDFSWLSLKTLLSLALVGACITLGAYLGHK

Sequence of Bcl-2-like protein 1 (Q07817 whole entry): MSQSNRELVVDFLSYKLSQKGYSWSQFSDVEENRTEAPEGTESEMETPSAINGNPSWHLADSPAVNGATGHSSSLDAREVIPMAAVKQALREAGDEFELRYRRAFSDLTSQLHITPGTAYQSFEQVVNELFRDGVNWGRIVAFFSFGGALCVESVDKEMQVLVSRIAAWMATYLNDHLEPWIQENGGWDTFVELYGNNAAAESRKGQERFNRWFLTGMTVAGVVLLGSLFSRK

Ki [1] [µM] | Ki [2] [µM] | SMILES
6.6 | 1.3 | CN(C)CCNC(=O)[C@H]1[C@H](CO)[C@H]2Cn3c(cccc3=O)[C@@H]1N2c1nc(-c2ccc(Cl)cc2)c(-c2ccccc2)s1
7.8 | 1.6 | O=C(NCCCN1CCCC1)[C@H]1[C@H](CO)[C@H]2Cn3c(cccc3=O)[C@@H]1N2c1nc(-c2ccc(Cl)cc2)c(-c2ccccc2)s1
5.7 | 2 | CN(C)CCNC(=O)[C@@H]1[C@@H](CO)[C@@H]2Cn3c(cccc3=O)[C@H]1N2c1nc(-c2ccc(Cl)cc2)c(-c2ccccc2)s1
> 100 | 7.8 | O=C(N[C@@H]1CCN(Cc2ccccc2)C1)[C@H]1[C@H](CO)[C@H]2Cn3c(cccc3=O)[C@H]2N1CC1CCCCC1
> 100 | 4.1 | O=C(N[C@H]1CCN(Cc2ccccc2)C1)[C@H]1[C@H](CO)[C@H]2Cn3c(cccc3=O)[C@H]2N1CC1CCCCC1
> 100 | 5.4 | O=C(NC1Cc2ccccc2C1)[C@H]1[C@H](CO)[C@H]2Cn3c(cccc3=O)[C@H]2N1CC1CCCCC1
> 100 | 8.4 | O=C(NCc1ccc(Oc2ccccc2)cc1)[C@H]1[C@H](CO)[C@H]2Cn3c(cccc3=O)[C@H]2N1CC1CCCCC1
5.7 | 3 | O=C(NCCCN1CCCC1)[C@@H]1[C@@H](CO)[C@@H]2Cn3c(cccc3=O)[C@H]1N2c1nc(-c2ccc(Cl)cc2)c(-c2ccccc2)s1
> 100 | 6.8 | O=C([C@@H]1[C@@H](CO)[C@@H]2Cn3c(cccc3=O)[C@@H]2N1Cc1ccc(Oc2ccccc2)cc1)N1CCC(c2ccc(F)cc2)CC1
6 | 2.5 | O=C(NCCN1CCCCC1)[C@@H]1[C@@H](CO)[C@@H]2Cn3c(cccc3=O)[C@H]1N2c1nc(-c2ccc(Cl)cc2)c(-c2ccccc2)s1
> 100 | 4.3 | COCCNC(=O)[C@@H]1[C@@H](CO)[C@@H]2Cn3c(cccc3=O)[C@H]1N2c1nc(-c2ccc(Cl)cc2)c(-c2ccccc2)s1
> 100 | 14 | COCCNC(=O)[C@H]1[C@H](CO)[C@H]2Cn3c(cccc3=O)[C@@H]1N2c1nc(-c2ccc(Cl)cc2)c(-c2ccccc2)s1
> 100 | 1.2 | O=C([C@@H]1[C@@H](CO)[C@@H]2Cn3c(cccc3=O)[C@@H]2N1Cc1ccc(Cl)c(Cl)c1)N1CCC(Cc2ccccc2)CC1
> 100 | 5.2 | O=C([C@@H]1[C@@H](CO)[C@@H]2Cn3c(cccc3=O)[C@@H]2N1Cc1ccc(Oc2ccccc2)cc1)N1CCC(Cc2ccccc2)CC1
11 | 1.5 | O=C(NCCN1CCCCC1)[C@H]1[C@H](CO)[C@H]2Cn3c(cccc3=O)[C@@H]1N2c1nc(-c2ccc(Cl)cc2)c(-c2ccccc2)s1
> 100 | 2.2 | O=C([C@@H]1[C@@H](CO)[C@@H]2Cn3c(cccc3=O)[C@@H]2N1Cc1ccc(Cl)c(Cl)c1)N1CCC(c2ccc(F)cc2)CC1
